The species named for assay [1] is Oryctolagus cuniculus. Put plainly: Percentage inhibition of Transglutaminase activity in rabbit at 10 nM. An outline of the steps:
(§1)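 Rabbit tracheal epithelial cells on fibronectin/BSA/vitrogen-coated dishes in supplemented Ham's F12, treated with retinoid in Me₂SO from day 5 for 5 days. Cells were sonicated in PBS with 10 mM dithiothreitol, and transglutaminase activity was measured as [³H]putrescine incorporation into casein, in triplicate.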

For assay [2], the species on record is Oryctolagus cuniculus. Put plainly: Percentage inhibition of cholesterol-3-sulfate activity rabbit at 10 nM. The assay is classed as functional. On the set-up: scale not given: the % may be the effect or the level left. In short, it runs like this: (§2)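 Rabbit tracheal epithelial cells in supplemented Ham's F12, given retinoid (0.1 or 10 nM) in Me₂SO from day 5 for 5 days. Cells were labeled 22 h with 25 μCi/mL Na₂³⁵SO₄, trypsinized, and extracted with CHCl₃/MeOH. Inhibition of ³⁵SO₄ incorporation into cholesterol 3-sulfate was measured relative to control.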

The subject of assay [3] is F9. The experiment in a line: Ability to displace [3H]all-trans-retinoic acid from F9 embryonal carcinoma cells, was assessed in a F9 laminin release assay. The assay is classed as functional. The conditions noted are these: Mus musculus, F9, 96 h; read-out: ED50 (the source's name).
Assay [4] deals with Ornithine decarboxylase (Mus musculus) (UniProt P00860). The experiment in a line: Inhibitory effect of compound on the induction of ornithine decarboxylase in CD-1 mouse.
Assay [5] is filed under the species Oryctolagus cuniculus. The experiment in a line: Percentage inhibition of Transglutaminase activity in rabbit at 0.1 nM. Also on record: scale not given: the % may be the effect or the level left. An outline of the steps: as §1
For assay [6], the target named is Cellular retinoic acid-binding protein 1 (Gallus gallus) (UniProt P40220). Put plainly: Concentration of compound required to inhibit binding of 2.5 uM [3H]all-trans-retinoic acid by 50% in chick. In short, it runs like this:
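Chick embryo skin CRABP (12–13-day), with albumin removed on Affi-Gel Blue. Eluates (1 mg protein/0.4 mL) were incubated with saturable [³H]-all-trans-retinoic acid ± 1-, 5-, 10- or 25-fold molar excess of unlabeled retinoid. Free ligand was removed with dextran-coated charcoal, followed by filtration and counting of bound radioactivity. Nonspecific binding was defined with 25-fold excess of retinoic acid. ID50 from semilog plots.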

The species entered for assay [7] is Oryctolagus cuniculus. The experiment in a line: Percentage inhibition of cholesterol-3-sulfate activity in rabbit at 0.1 nM. The assay is classed as functional. An outline of the steps: as §2
The nature of assay [8]: Inhibitory dose against tracheal organ culture reversal of keratinization. The assay is classed as functional. The settings on record: Cricetulus griseus, Trachea; read-out: ID50 (the source's name). In short, it runs like this:
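Retinoid-deficient hamster tracheas in organ culture, scored for reversal of keratinization. At least six cultures per retinoid concentration; ID50 by polynomial interpolation.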

The species named for assay [9] is Oryctolagus cuniculus. Put plainly: cross-linked envelope inhibition assay was performed at 10 nM compound concentration. Also on record: scale not given: the % may be the effect or the level left. The assay is classed as functional. An outline of the steps: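 Rabbit tracheal epithelial cells exposed to 1 × 10⁻⁸ M retinoid from day 6 of culture. Cross-linked envelope formation was determined on day 12, in triplicate.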

For assay [10], the system named is F9. The experiment in a line: Ability to displace 3 uM retinoid and [3H]all-trans-retinoic acid in F9 embryonal carcinoma cells using F9 Plasminogen Activator releasing assay. The assay is classed as functional. The settings on record: Mus musculus, F9, 4 days; read-out: ED50 (the source's name).
The nature of assay [11]: (§3) Inhibition of binding of [3H]all-trans-retinoic acid to cellular retinoic acid binding protein at 3 uM compound concentration, in rat. Also on record: scale not given: the % may be the effect or the level left. In short, it runs like this:
(§4)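 CRABP partially purified from rat testis. Competition of 3 μM retinoid with [³H]-all-trans-retinoic acid, bound ligand separated by Sephadex G-25 gel filtration on 2-mL columns. Triplicate measurements.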

Assay [12] can be described thus: as §3. The assay is classed as functional. Also on record: scale not given: the % may be the effect or the level left. In short, it runs like this: as §4
The target in assay [13] is Cellular retinoic acid-binding protein 1 (Gallus gallus) (UniProt P40220).
Cellular retinoic acid-binding protein 1 (Gallus gallus), sequence (P40220 whole entry): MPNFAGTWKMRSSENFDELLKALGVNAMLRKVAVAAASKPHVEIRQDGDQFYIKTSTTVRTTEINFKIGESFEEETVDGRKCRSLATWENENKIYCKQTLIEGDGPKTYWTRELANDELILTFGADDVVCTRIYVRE

Ornithine decarboxylase (Mus musculus), sequence (P00860 whole entry, looked up): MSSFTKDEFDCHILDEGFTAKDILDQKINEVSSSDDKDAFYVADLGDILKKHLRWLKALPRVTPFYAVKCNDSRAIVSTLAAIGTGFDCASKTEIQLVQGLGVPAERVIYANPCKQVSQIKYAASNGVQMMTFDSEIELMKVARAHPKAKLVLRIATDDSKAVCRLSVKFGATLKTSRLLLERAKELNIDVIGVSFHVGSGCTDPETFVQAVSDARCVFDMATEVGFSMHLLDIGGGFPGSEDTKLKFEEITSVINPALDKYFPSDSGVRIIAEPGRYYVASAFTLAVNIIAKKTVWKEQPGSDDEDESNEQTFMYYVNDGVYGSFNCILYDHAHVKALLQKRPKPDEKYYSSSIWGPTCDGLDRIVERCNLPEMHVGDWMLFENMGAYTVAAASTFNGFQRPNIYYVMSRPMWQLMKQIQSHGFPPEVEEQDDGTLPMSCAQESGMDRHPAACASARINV

In the case of `Cc1c(-c2ccc3c(c2)C(C)(C)CCC3(C)C)ccc2cc(C(=O)O)ccc12`, in the assay filed under Oryctolagus cuniculus [1], the Transglutaminase activity (% of control) is 47%. In addition, the Control in the assay listed under Oryctolagus cuniculus [2] is 14%; in the assay filed under Oryctolagus cuniculus [5] it was 114%; in the assay listed under Oryctolagus cuniculus [9] it was 5%. Further, the EC50 is more than 5000 nM with F9 [3] and 3 nM with F9 [10]. Besides, the ID50 was determined as 66 nM in assay [4] and 15000 nM in assay [6]. Also, the “Cholesterol sulfate synthesis (% of control)” value in the assay listed under Oryctolagus cuniculus [7] worked out at 187%. Besides, the IC50 in assay [8] is 0.08 nM.
In turn, `CC1(C)CCC(C)(C)c2cc(-c3ccc4cc(C(=O)O)ccc4c3)ccc21` registered a Transglutaminase activity (% of control) in the assay listed under Oryctolagus cuniculus [1] of 9%. Also, the Control in the assay filed under Oryctolagus cuniculus [2] is 2%; in assay [11] it was 91%; in the assay filed under Oryctolagus cuniculus [9] it was less than 1%. Further, the EC50 in the assay on F9 [3] turned out to be 31 nM; with F9 [10] it was 1 nM. For the same molecule, the ID50 in [4] worked out at 2.2 nM; in assay [6], 1600 nM. Also, the “Cholesterol sulfate synthesis (% of control)” value in the assay filed under Oryctolagus cuniculus [7] is given as 15%. Moreover, the IC50 in assay [8] was determined as 0.003 nM.
As to `C/C(=C\c1ccc2c(c1)C(C)(C)CCC2(C)C)c1ccc(C(=O)O)cc1`, the Transglutaminase activity (% of control) in the assay listed under Oryctolagus cuniculus [1] turned out to be 5%. Also, the Control is 1% in the assay filed under Oryctolagus cuniculus [2], 10% in the assay filed under Oryctolagus cuniculus [5], 27% in assay [11] and 0% in the assay listed under Oryctolagus cuniculus [9]. Also, the EC50 was 1.5 nM in the assay on F9 [3] and 0.7 nM with F9 [10]. The ID50 in [4] worked out at 0.03 nM; in assay [6] it was 1000 nM. Besides, in the assay filed under Oryctolagus cuniculus [7], the “Cholesterol sulfate synthesis (% of control)” value was 2%. In assay [8], the IC50 was determined as 0.007 nM.
On to `CC1=C(/C=C/C(C)=C/C=C/C(C)=C/C(=O)O)C(C)(C)CCC1` [TRETINOIN], for which the Control in [12] is reported as 91%; in the assay filed under Oryctolagus cuniculus [2], 5%; in the assay filed under Oryctolagus cuniculus [9], less than 1%. In the assay listed under Oryctolagus cuniculus [1], this molecule had a Transglutaminase activity (% of control) of 15%. For the same molecule, the ID50 stood at 1000 nM in [13] and 0.04 nM in assay [4]. Besides, the figures for the EC50 in the assay with F9 [3] and in the assay on F9 [10] were 1.5 nM and 0.1 nM, respectively. For the same molecule, the “Cholesterol sulfate synthesis (% of control)” value in the assay filed under Oryctolagus cuniculus [7] is 100%. For the same molecule, in [8], the IC50 worked out at 0.01 nM.
For `CC1(C)CCC(C)(C)c2cc3cc(-c4ccc(C(=O)O)cc4)ccc3cc21`, the Transglutaminase activity (% of control) in the assay listed under Oryctolagus cuniculus [1] is 14%. The Control in the assay listed under Oryctolagus cuniculus [2] is 2%; in the assay filed under Oryctolagus cuniculus [5], 12%; in the assay listed under Oryctolagus cuniculus [9], less than 1%. The EC50 in the assay with F9 [3] is 0.2 nM; in the assay with F9 [10] it was 0.3 nM. Moreover, the values for the ID50 in [4] and in [6] were 0.07 nM and 800 nM, respectively. In the assay listed under Oryctolagus cuniculus [7], the “Cholesterol sulfate synthesis (% of control)” value came out at 13%. Also, in assay [8], the IC50 is 0.01 nM.
`Cc1cc2c(cc1-c1ccc3cc(C(=O)O)ccc3c1)C(C)(C)CCC2(C)C` returned a Transglutaminase activity (% of control) in the assay filed under Oryctolagus cuniculus [1] of 11%. Besides, the Control in the assay filed under Oryctolagus cuniculus [2] is 2%; in the assay listed under Oryctolagus cuniculus [5], 37%; in the assay filed under Oryctolagus cuniculus [9] it was less than 1%. Moreover, the EC50 is more than 100 nM in the assay on F9 [3] and 0.5 nM with F9 [10]. Also, the ID50 stood at 0.4 nM in assay [4] and 4800 nM in assay [6]. In addition, the “Cholesterol sulfate synthesis (% of control)” value in the assay listed under Oryctolagus cuniculus [7] was 12%. The IC50 in assay [8] worked out at 0.02 nM.
Consider `CC1(C)CCC(C)(C)c2cc(C3C[C@H]3c3ccc(C(=O)O)cc3)ccc21` (stereo not given in full), for which the Transglutaminase activity (% of control) in the assay filed under Oryctolagus cuniculus [1] came out at 23%. The Control in the assay filed under Oryctolagus cuniculus [2] is 2%; in the assay filed under Oryctolagus cuniculus [5], 130%; in the assay listed under Oryctolagus cuniculus [9], less than 1%. The EC50 turned out to be 90 nM with F9 [3] and 2 nM with F9 [10]. In addition, the values for the ID50 in assay [4] and in [6] were 3.2 nM and 4800 nM, respectively. In the assay listed under Oryctolagus cuniculus [7], the “Cholesterol sulfate synthesis (% of control)” value worked out at 73%. The IC50 in assay [8] is more than 0.1 nM.
The molecule `C/C(=C(/C)c1ccc2c(c1)C(C)(C)CCC2(C)C)c1ccc(C(=O)O)cc1` had a Transglutaminase activity (% of control) in the assay listed under Oryctolagus cuniculus [1] of 68%. For the same molecule, the values for the Control in the assay listed under Oryctolagus cuniculus [2] and in the assay listed under Oryctolagus cuniculus [9] were 33% and 100%, respectively. For the same molecule, the EC50 with F9 [3] is more than 100 nM; in the assay on F9 [10], more than 10 nM. The ID50 was 142 nM in [4] and 1000 nM in assay [6]. The “Cholesterol sulfate synthesis (% of control)” value in the assay listed under Oryctolagus cuniculus [7] was 73%. Also, the IC50 in [8] was more than 10 nM.
On to `C/C(=C\c1ccc(C(=O)O)cc1)c1ccc2c(c1)C(C)(C)CCC2(C)C`, for which the Transglutaminase activity (% of control) in the assay listed under Oryctolagus cuniculus [1] turned out to be 1%. Moreover, the Control in the assay listed under Oryctolagus cuniculus [2] was 1%; in assay [11], 100%; in the assay filed under Oryctolagus cuniculus [9], less than 1%. In addition, the EC50 worked out at 1.5 nM with F9 [3] and 0.08 nM with F9 [10]. The ID50 amounted to 0.03 nM in [4] and 800 nM in assay [6]. Also, the “Cholesterol sulfate synthesis (% of control)” value in the assay filed under Oryctolagus cuniculus [7] was 6%. The IC50 in assay [8] came out at 0.002 nM.

Source of the values: ChEMBL document CHEMBL1124521, “Effect of structural modifications in the C7-C11 region of the retinoid skeleton on biological activity in a series of aromatic retinoids” (1989).
